Screening data as filed in PubChem BioAssay.
SMARCA2 activ = activators of SMARCA2 function | MG213 cells, MMTV-luciferase reporter, dexamethasone, overnight | 1% of 370,000 active | activation, % at 9.1 µM; in the data active = activation above about 7.8%
Efflux pump inh = antifungal efflux pump inhibition, Nile Red retention. S. cerevisiae Candida pump triplex. inhibition, % at 10 µM. 0.44% of 330,000 active. AID 485275;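 active = plate passing quality check with inhibition over a set limit, or well fluorescence over plate mean plus 4 SD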;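 also: Nile Red retained in pooled yeast measured as flow cytometry median fluorescence; higher means more Nile Red kept so more efflux inhibition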
TAG inh = reduces triacylglycerol accumulation in H9c2 cells. 0.66% of 230,000 active. inhibition, % at 12.5 µM. Nile Red lipid (TAG) fluorescence; cells loaded with 200 µM oleic acid;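 active = pattern-corrected inhibition of lipid staining of at least 50% with the nuclear-stain viability signal not falling by more than 50%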
AHR act = activates the human aryl hydrocarbon receptor; 2.5% of 320,000 active; activation, % at 5 µM; P35869; AHR-responsive luciferase reporter cells, luminescence; in the data active = activation above about 47%
Target sequence (P35869 whole entry, looked up): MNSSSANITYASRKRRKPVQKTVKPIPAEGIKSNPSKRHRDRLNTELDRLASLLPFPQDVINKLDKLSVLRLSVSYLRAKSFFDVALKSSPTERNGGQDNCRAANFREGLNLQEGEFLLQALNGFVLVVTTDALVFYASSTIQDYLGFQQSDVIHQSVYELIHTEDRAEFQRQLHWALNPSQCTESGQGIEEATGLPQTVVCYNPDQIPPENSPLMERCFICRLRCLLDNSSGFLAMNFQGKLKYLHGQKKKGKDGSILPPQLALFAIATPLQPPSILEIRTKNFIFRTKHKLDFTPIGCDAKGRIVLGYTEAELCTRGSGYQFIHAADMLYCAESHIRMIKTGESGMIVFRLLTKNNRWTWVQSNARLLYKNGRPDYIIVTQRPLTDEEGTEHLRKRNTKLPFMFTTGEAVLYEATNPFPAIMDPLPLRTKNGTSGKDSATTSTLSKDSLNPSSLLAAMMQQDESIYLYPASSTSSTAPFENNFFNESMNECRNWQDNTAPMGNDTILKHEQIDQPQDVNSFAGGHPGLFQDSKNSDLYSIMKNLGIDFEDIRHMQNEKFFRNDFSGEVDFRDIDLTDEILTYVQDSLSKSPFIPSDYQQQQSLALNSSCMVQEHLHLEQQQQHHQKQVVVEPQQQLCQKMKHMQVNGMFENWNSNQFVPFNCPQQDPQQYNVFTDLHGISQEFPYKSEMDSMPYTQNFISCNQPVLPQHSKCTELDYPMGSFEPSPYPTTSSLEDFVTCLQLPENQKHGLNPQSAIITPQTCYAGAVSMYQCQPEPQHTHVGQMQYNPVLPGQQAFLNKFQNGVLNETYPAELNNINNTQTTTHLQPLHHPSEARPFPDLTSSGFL
TbMetRS inhib = Trypanosoma brucei MetRS inhibition | purified T. brucei MetRS, ATP depletion, Kinase-Glo luminescence | inhibition, % at 11.9 µM | 0.4% of 360,000 active | AID 624268;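 active = inhibition above a per-plate cutoff of the control wells' mean inhibition plus 3 SD, cut at about 5.5% in these data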
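Test system: purified T. brucei MetRS enzyme. Also added: ATP, methionine and E. coli bulk tRNA substrates. Compound: 11.9 µM single point. Schedule: 15 min enzyme-compound preincubation, 2 h reaction, 10 min detection, 25 °C. Signal: luciferase luminescence of residual ATP, Kinase-Glo. Evaluation: percent inhibition versus plate control medians. Controls: DMSO wells, low control.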
SMARCA2 act conf = SMARCA2 activation, confirmation screen; shares compounds with SMARCA2 activ; MG213 cells, MMTV-luciferase with dexamethasone, luminescence, overnight; MG213 cells expressing E1A, Rb sequestered; DMSO wells 0%, reference activator 100%; activation, % at 9.1 µM; 30% of 3,500 active; AID 652260;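 active = activation above its plate's cutoff, the mean activation of tested wells plus 3 SD, cut at about 7.9% in these data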
GAL4-VP16 Luc = counter-screen for SMARCA2 activators: GAL4-VP16 luciferase reporter activation; HEK293 GAL4-VP16 pG5luc reporter, luciferase luminescence; scaled: DMSO wells 0%, SAHA wells 100%; activation, % at 9.1 µM; 41% of 3,500 active; shares compounds with SMARCA2 activ;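 active = activation above the solvent-only control well mean plus 3 SD, averaged across control plates, cut at about 5.2% in these data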
A number is an active result; – = inactive; · = no result shown; ! = not active in a repeat. Sampled rows, rich in hits. Any-hit rate of the full collection: about 4.1%.

SMILES	SMARCA2 activ	Efflux pump inh	TAG inh	AHR act	TbMetRS inhib	SMARCA2 act conf	GAL4-VP16 Luc
C=CCNc1ncnc2c1cnn2-c1ccc(Cl)cc1	11.7	–	–	–	–	8.3	11.5
COc1cc2c(cc1OC)[C@@H](NC(=O)c1ccncc1)[C@H](C)[C@H]2c1ccccc1	–	·	·	·	·	·	·
CC(C)CSC1=NSC2=NC(=O)/C(=C\c3cccs3)C(=N)N12	9.5	–	·	–	–	–	5.3
CCN1CCN(Cc2ccc(NC(=O)c3cc(NC(=O)c4cnnc5ccccc45)cc(OC)c3)cc2C(F)(F)F)CC1	14.1!	–	–	–	–	8.7	–
O=C1CC(Sc2ccc(Cl)cc2)C(=O)N1c1ccc2c(c1)OCCO2 (stereo not drawn)	8.4	–	–	–	–	–	–
CCOC(=O)[C@]12CCCC3=C1N(CCC3)C(=O)[C@@H](CC(=O)NCc1ccccc1)C2	–	·	·	·	·	·	·
Cc1ccc(C2=NCCn3c2c2ccccc2[n+]3[O-])cc1	–	–	–	–	–	·	·
O=C(COC(=O)c1ccccc1NS(=O)(=O)c1cccs1)NCC12CC3CC(CC(C3)C1)C2	8.9	–	·	–	–	–	–
CC(=O)C1=C(S(=O)(=O)c2ccc(C)cc2)CS(=O)(=O)C1	9.1	·	–	·	–	15	–
COc1ccc(C(=O)NCCCN2CCCC2=O)cc1	8.0	–	–	–	–	–	–
O=C(COC(=O)c1ccc(S(=O)(=O)Nc2ccccc2)cc1)NCCN1C(=O)CSC1=O	–	–	–	–	–	·	·
O=C(Nc1ccc(Nc2ccccc2)cc1)c1cccc(F)c1	9.0	–	·	–	–	–	6.7
CCN(C(=O)CN1CCN(c2nc(-c3ccccc3)cs2)CC1)c1ccccc1C	–	·	·	·	·	·	·
CCOc1ccccc1-c1nc(-c2ccc(C)nc2OC)no1	8.8	–	–	–	–	14.7	8.0
CC(=O)NCc1ccc(C(=O)CCl)s1	9.0	–	–	–	–	10	8.0
Cc1cccc(C(=O)Nc2ccc3c(c2)ncn3C)c1	11.6	–	·	–	–	8.3	18.7
CC(C)c1ccc(/C=C2\SC(N3CCCC3)=NC2=O)cc1	8.3	–	·	–	–	–	–
COC(=O)[C@]12C[C@H](CC(=O)NCc3ccccc3)C(=O)N(CCc3ccc(OC)c(OC)c3)C1=C[C@H](COCc1ccccc1)O[C@@H]2C	–	·	·	·	·	·	·
CN1C(=O)/C(=C/c2ccc(OCc3ccc(F)cc3)cc2)N(C)C1=S	–	–	–	–	–	·	·
COc1ccc(-c2csc(NCc3ccco3)n2)cc1C	·	–	·	–	–	·	·
C=CCN1C(=O)[C@H](CC(=O)NCc2ccc(C)o2)[C@@]2(C(=O)OCC)CCCC=C12	–	·	·	·	·	·	·
Nc1nc2n[nH]nc2c(=O)[nH]1	14	–	·	–	–	22	–
CCOC(=O)[C@]12CCCC=C1N(CCCOC)C(=O)[C@@H]2CC(=O)NCc1ccc(OC)c(OC)c1	–	·	·	·	·	·	·
CN1c2ccsc2/C(=N/NC(=O)c2c(F)cccc2F)CS1(=O)=O	–	–	–	–	–	·	·
O=C(c1cc(-c2ccccc2O)on1)N1CCc2ccccc2C1	8.6	–	–	–	–	–	–
SMILES	SMARCA2 activ	Efflux pump inh	TAG inh	AHR act	TbMetRS inhib	SMARCA2 act conf	GAL4-VP16 Luc
Cc1cc(NC(=O)c2ccc3c(c2)OCO3)no1	–	–	·	–	–	·	·
CCOC(=O)CC[C@@H]1CC[C@]2(CCCN(C(=O)c3ccno3)C2)O1	–	·	·	·	·	·	·
Cc1cccc(CNC(=O)NC2CCCCN(Cc3cccc(Cl)c3)C2=O)c1 (stereo not drawn)	–	·	·	·	·	·	·
Nc1nc2nn(-c3ccccc3)nc2c(=O)[nH]1	–	–	·	–	–	·	·
O=C(Nc1nnc(-c2ccccc2SCc2ccccc2F)s1)Nc1ccccc1F	8.3	–	–	–	–	–	–
C/C(=N/NC(=O)c1ccccn1)c1c[nH]c2ccccc12	16.4	–	–	–	–	11.6	–
CCc1cc2c(nc1CC)CCCN2Cc1ccc(Br)cc1	–	·	·	·	·	·	·
COc1cc2c(c3c1c(=O)c1cccc(F)c1n3C)C=CC(C)(C)O2	–	·	·	·	·	·	·
COc1ccc(C)cc1NC(=O)C1CCN(S(=O)(=O)c2cccc3cccnc23)CC1	–	–	–	–	–	·	·
COc1ccc(-c2cc(-c3ccccc3O)[nH]n2)cc1OC	13	–	–	–	–	18	14
Brc1cccc(Cn2ccc3ccc(-c4ccc5ccn(Cc6cccc(Br)c6)c5c4)cc32)c1	–	·	·	·	·	·	·
CC1CCCCN1C(=O)CSc1nnc(-c2ccccc2O)o1 (stereo not drawn)	8.9	–	·	–	–	–	10.1
O=C(CC(=O)c1ccccc1)Nc1ccccn1	13	–	·	·	–	–	9.2
COC(=O)[C@]12C[C@H](CC(=O)NCC34CC5CC(CC(C5)C3)C4)C(=O)N(Cc3cccc4ccccc34)C1=C[C@H](C1CCCC1)O[C@@H]2C	–	·	·	·	·	·	·
COc1ccc(-c2noc(CSc3nc4ccccc4c(=O)n3-c3ccc(C)cc3)n2)cc1	12.2	–	–	–	–	–	–
Nc1ccccc1C(=O)NCc1ccc(Cl)cc1	8.1	–	·	–	–	–	–
Cc1ccc(NC(=S)Nc2cccc3ccccc23)cc1	–	–	–	–	–	·	·
CCOC(=O)N1CCN(C(=O)CS(=O)(=O)c2cn(Cc3ccc(F)cc3)c3ccccc23)CC1	8.0	–	–	–	–	–	–
COc1ccccc1CNc1ncnc2c1cnn2-c1ccccc1	8.2	–	–	–	–	–	–
Cc1ccc(/C=c2/sc3n(c2=O)CCCN=3)o1	8.7	–	–	–	–	–	–
CN(CCc1ccccc1)C(=O)c1cc2ccccn2n1	8.2	·	·	·	·	–	6.0
O=C(N/N=C/c1cccc(OC2CSC2)c1)c1ccccc1O	–	–	·	–	–	·	·
Cc1cc(C(=O)NCc2ccccc2Br)no1	9.4	–	·	–	–	–	–
C=Cc1ccc(C(=O)N(Cc2ccc(F)cc2)C(C(=O)N(C)C2CCCC2)c2ccc(OC)c(OC)c2)cc1 (stereo not drawn)	–	·	·	·	·	·	·
CN1CCc2c(sc3c2C(=O)NC(/C=C\c2ccccc2)N3)C1 (stereo not drawn)	–	–	–	–	–	·	·
O=c1oc(-c2ccc(Br)o2)nc2ccccc12	14	–	·	–	–	–	–
Cc1csc(NC(=O)c2ccc[nH]c2=O)n1	9.1	–	·	–	–	13	9.8
O=[N+]([O-])c1ccc(Nc2ccccc2)c2nonc12	–	–	·	–	–	·	·
O=C1Cc2c([nH]c3ccc([N+](=O)[O-])cc23)-c2ccccc2N1	13	·	–	·	–	11	–
CC(=O)NC(=O)c1ccc(-c2ccc(Cl)cc2)o1	8.5	–	·	–	–	–	–
